From PubChem BioAssay AID463150 (The Scripps Research Institute Molecular Screening Center, 2010)
The source made the active and inactive calls.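 How the source made its calls: active means LXR activation with EC50, the half-maximal effective concentration, of 10 µM or lower; inactive means the rest.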

Biological target: Oxysterols receptor LXR-beta (Homo sapiens) (UniProt P55055)
Assay: LXR activator potency, GAL4 reporter, dose response, selectivity assay for RORA inverse agonist project, cell-based, luminescence, powder sample (AID 463150)
Conditions: HEK293T GAL4-LXR LBD luciferase reporter, 18-24 h
How it was run: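 Schedule: 24 h bulk reverse transfection before replating, then 20 h compound exposure. Assay system: HEK293T with GAL4-LXR LBD fusion and UAS luciferase reporter. Technique: luciferase reporter luminescence. Compound dosing: 10-point series from nominal 10 µM. Control set: DMSO-treated cells as normalization reference for luminescence.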

Chain of Oxysterols receptor LXR-beta (Homo sapiens) (P55055 whole entry, looked up, the tested form may be a part): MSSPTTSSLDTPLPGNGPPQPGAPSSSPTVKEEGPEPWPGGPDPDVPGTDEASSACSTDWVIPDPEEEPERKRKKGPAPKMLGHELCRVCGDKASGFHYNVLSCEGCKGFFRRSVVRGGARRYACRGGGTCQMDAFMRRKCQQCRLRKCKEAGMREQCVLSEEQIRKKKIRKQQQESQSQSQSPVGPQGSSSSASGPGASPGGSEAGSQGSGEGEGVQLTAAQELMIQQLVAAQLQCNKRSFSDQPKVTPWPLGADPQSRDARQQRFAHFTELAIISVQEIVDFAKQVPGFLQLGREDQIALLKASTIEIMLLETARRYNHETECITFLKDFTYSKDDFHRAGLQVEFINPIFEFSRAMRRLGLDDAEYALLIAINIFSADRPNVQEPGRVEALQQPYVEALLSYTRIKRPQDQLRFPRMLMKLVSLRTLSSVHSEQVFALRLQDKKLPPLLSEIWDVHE

SMILES: O=S(=O)(Nc1ccc(C(O)(C(F)(F)F)C(F)(F)F)cc1)c1cccs1
- EC50: > 10 µM (inactive)
